Test results published in ChEMBL document CHEMBL1921669, “In vivo PET imaging of histone deacetylases by 18F-suberoylanilide hydroxamic acid (18F-SAHA)” (J Med Chem, 2011).
pIC50: −log10 of the molar value.

Experiments:
Heart = assay: Biodistribution in C57BL/6 mouse heart at 241 +/- 18 uCi, iv; type: ADME, organism-based; settings: in vivo
Summary of the method: (§1)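 Six C57BL/6 mice got the 18F tracer by tail-vein iv injection. Groups were sacrificed at 1 h (n = 3) and 3 h (n = 3) after dosing. Tissues were excised and weighed, and 18F activity was counted by gamma counter. Values are expressed as % injected dose per gram of tissue.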

Kidney = assay: Biodistribution in C57BL/6 mouse kidney at 241 +/- 18 uCi, iv; type: ADME, organism-based; settings: in vivo; summary of the method: as §1
Mus musculus [1] = assay: Biodistribution in C57BL/6 mouse thymus at 241 +/- 18 uCi, iv; type: ADME, organism-based; settings: in vivo; summary of the method: as §1
Mus musculus [2] = assay: Biodistribution in C57BL/6 mouse whole blood at 243 +/- 25 uCi, iv using […] dimethylacetamide, 10% Solutol HS15, 80% PBS formulation; type: ADME, organism-based; settings: in vivo
Summary of the method: (§2)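 The 18F tracer was given to C57BL/6 mice by tail-vein iv bolus, n = 3 per vehicle. Vehicles were 60% PEG400 in water, 10% DMSO in water, or 20% DMAC:Solutol (1:1) in saline. Serial retro-orbital blood was drawn into tared capillary tubes, weighed and gamma-counted to give the blood time-activity curve.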

[3] = Initial half life in iv dosed mouse plasma; type: ADME, organism-based; settings: read-out: alphat1/2
Mus musculus [4] = assay: Biodistribution in C57BL/6 mouse whole blood at 243 +/- 25 uCi, iv using 10% DMSO, 90% water formulation; type: ADME, organism-based; settings: in vivo; summary of the method: as §2
Blood = assay: Biodistribution in C57BL/6 mouse blood at 241 +/- 18 uCi, iv; type: ADME, organism-based; settings: in vivo; summary of the method: as §1
Brain = assay: Biodistribution in C57BL/6 mouse brain at 241 +/- 18 uCi, iv; type: ADME, organism-based; settings: in vivo; summary of the method: as §1
Nucleic Acid [5] = assay: Ratio of drug uptake in tumor to muscle in human A2780 cells xenografted Nu/Nu mouse at 2 mg in 100 uL of 60% PEG400 40% water, ip after 3 hrs by PET-CT analysis; type: ADME, organism-based; settings: in vivo
Summary of the method: (§3)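 Nu/Nu mice (n = 5) bearing subcutaneous flank A2780 human ovarian cancer xenografts (10⁶ cells in Matrigel per flank), imaged 10 days after implantation. ¹⁸F-labelled tracer PET-CT under isoflurane anaesthesia (1.5%, O₂ 2 L/min), each acquisition ~80 min. […] Read-out: tumor/muscle uptake ratio.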

Mus musculus [6] = assay: Biodistribution in human A2780 cells xenografted Nu/Nu mouse tumor at 2 mg in 100 uL of 60% PEG400 40% water, ip by PET-CT analysis; type: ADME, organism-based, Neoplasm; settings: in vivo, TDE = time-dependent effect
Summary of the method: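 Nu/Nu mice (n = 5) carried subcutaneous A2780 human ovarian cancer implants (10⁶ cells in Matrigel per flank) and were imaged 10 days later under isoflurane 1.5%. The 18F tracer was scanned by PET-CT (about 80 min acquisition) before and after competition. […] Read-out was the tumor/muscle ratio.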

Mus musculus [7] = assay: Biodistribution in C57BL/6 mouse whole blood at 243 +/- 25 uCi, iv using 60% PEG400, 40% water formulation; type: ADME, organism-based; settings: in vivo; summary of the method: as §2
Nucleic Acid [8] = assay: Ratio of drug uptake in tumor to muscle in human A2780 cells xenografted Nu/Nu mouse at 2 mg in 100 uL of 60% PEG400 40% water, ip administered as 2 dose every 24 hrs interval measured after 3 hrs of post last dose by PET-CT analysis; type: ADME, organism-based; settings: in vivo; summary of the method: as §3
Liver = assay: Biodistribution in C57BL/6 mouse liver at 241 +/- 18 uCi, iv; type: ADME, organism-based; settings: in vivo; summary of the method: as §1
Histone deacetylase 1 = Histone deacetylase 1 (Homo sapiens, UniProt Q13547); assay: Inhibition of human recombinant full-length HDAC1 using fluorophore conjugated substrate by fluorescence assay
[9] = target: T1, Protein deacetylase HDAC6 (Homo sapiens, UniProt Q9UBN7); assay: Inhibition of human recombinant full-length HDAC6 using fluorophore conjugated substrate by fluorescence assay
T1 sequence (Q9UBN7 whole entry): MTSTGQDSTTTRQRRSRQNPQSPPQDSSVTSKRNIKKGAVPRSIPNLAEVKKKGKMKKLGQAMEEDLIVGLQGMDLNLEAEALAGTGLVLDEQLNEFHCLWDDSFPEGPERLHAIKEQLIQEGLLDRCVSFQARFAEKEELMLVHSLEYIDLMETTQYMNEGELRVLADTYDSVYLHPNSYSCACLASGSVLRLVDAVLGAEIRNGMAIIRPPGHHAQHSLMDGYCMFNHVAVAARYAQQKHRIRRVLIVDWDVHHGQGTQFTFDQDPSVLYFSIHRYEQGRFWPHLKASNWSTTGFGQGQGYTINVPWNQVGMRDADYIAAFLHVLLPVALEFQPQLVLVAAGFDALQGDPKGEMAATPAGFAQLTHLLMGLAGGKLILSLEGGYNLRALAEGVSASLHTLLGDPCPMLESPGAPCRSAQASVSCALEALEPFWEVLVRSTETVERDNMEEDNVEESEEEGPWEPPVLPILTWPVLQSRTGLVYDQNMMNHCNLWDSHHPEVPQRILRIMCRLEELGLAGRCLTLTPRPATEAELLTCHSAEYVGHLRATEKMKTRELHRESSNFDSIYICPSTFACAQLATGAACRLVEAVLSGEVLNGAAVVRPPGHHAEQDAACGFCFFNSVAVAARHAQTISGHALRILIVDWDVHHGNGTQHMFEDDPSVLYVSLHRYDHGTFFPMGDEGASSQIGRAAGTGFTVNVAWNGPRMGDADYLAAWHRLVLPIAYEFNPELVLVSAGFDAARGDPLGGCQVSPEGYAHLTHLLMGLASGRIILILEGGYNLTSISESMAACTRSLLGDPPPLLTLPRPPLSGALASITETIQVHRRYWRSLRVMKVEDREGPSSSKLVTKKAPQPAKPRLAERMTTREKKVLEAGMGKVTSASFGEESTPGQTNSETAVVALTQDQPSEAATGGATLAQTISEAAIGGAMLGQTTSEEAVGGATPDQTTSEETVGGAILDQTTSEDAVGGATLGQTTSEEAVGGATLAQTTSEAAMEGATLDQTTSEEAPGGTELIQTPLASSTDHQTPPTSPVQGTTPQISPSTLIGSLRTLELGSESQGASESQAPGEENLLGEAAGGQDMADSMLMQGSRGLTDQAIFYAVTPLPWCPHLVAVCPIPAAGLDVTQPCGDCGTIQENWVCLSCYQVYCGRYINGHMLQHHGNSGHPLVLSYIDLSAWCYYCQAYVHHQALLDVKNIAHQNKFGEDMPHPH

Histone deacetylase 2 = Histone deacetylase 2 (Homo sapiens, UniProt Q92769); assay: Inhibition of human recombinant full-length HDAC2 using fluorophore conjugated substrate by fluorescence assay
Histone deacetylase 3 = Histone deacetylase 3 (Homo sapiens, UniProt O15379); assay: Inhibition of human recombinant full-length HDAC3 using fluorophore conjugated substrate by fluorescence assay
Chain of Histone deacetylase 3 (O15379 whole entry): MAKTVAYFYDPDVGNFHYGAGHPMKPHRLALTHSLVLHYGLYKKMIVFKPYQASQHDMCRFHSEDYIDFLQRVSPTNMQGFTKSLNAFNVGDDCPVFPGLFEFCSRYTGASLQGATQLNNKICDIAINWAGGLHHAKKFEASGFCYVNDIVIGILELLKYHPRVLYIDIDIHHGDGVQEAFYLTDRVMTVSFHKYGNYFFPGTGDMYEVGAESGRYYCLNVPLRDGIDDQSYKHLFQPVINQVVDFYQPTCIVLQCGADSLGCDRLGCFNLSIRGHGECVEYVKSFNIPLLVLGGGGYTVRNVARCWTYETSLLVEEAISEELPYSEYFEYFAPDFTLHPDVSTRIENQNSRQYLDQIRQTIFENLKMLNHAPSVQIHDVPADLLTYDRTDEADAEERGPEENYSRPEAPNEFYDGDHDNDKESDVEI

Chain of Histone deacetylase 2 (Q92769 whole entry): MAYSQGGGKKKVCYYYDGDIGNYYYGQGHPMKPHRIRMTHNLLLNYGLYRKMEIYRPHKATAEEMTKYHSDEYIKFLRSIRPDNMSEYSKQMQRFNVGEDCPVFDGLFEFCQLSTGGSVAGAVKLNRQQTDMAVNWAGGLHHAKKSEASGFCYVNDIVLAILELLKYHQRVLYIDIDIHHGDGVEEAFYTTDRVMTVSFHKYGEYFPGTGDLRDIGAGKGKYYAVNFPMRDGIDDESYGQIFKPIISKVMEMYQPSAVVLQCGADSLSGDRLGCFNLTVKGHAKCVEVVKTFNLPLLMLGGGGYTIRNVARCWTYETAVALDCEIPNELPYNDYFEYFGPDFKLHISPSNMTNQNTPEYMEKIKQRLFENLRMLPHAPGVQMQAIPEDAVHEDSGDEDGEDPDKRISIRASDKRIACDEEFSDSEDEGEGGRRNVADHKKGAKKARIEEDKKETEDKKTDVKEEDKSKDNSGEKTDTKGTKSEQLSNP
Chain of Histone deacetylase 1 (Q13547 whole entry): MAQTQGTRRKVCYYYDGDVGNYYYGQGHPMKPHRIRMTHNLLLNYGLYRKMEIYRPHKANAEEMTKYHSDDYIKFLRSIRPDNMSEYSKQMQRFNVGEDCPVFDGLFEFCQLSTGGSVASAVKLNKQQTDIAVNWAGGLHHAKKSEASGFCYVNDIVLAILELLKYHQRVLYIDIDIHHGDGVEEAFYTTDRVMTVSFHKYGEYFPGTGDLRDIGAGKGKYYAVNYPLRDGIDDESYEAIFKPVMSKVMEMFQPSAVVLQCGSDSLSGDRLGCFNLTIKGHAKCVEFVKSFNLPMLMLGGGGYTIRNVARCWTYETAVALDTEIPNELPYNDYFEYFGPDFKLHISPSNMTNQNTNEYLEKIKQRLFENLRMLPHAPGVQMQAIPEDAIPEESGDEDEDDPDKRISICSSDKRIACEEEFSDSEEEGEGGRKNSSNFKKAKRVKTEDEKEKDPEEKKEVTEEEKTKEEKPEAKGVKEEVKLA

SMILES	Drug uptake (Heart)	Drug uptake (Kidney)	Drug uptake (Mus musculus [1])	Drug uptake (Mus musculus [2])	half-life [3]	Drug uptake (Mus musculus [4])	Drug uptake (Blood)	Drug uptake (Brain)	Ratio (Nucleic Acid [5])	Drug uptake (Mus musculus [6])	Drug uptake (Mus musculus [7])	Ratio (Nucleic Acid [8])	Drug uptake (Liver)	pIC50 (Histone deacetylase 1)	pIC50 [9]	pIC50 (Histone deacetylase 2)	pIC50 (Histone deacetylase 3)
O=C(CCCCCCC(=O)Nc1ccc([18F])cc1)NO	Active	Active	Active	6 % ID/g	< 1 min	3 % ID/g	Active	Active	1.7	tde	< 1 % ID/g	1.3	Active	–	–	–	–
O=C(CCCCCCC(=O)Nc1ccc([19F])cc1)NO	–	–	–	–	–	–	–	–	–	–	–	–	–	8.05	7.30	7.90	7.62
